Compound activity (PubChem)
CHO parental Ca: ATP-evoked calcium signal inhibitors, parental CHO, primary screen, counter-screen for OX1R antagonist project, cell-based, fluorescence, Fluo-8 calcium dye | parental CHO-K1, ATP-induced calcium, Fluo-8 fluorescence | inhibition, % at 5.6 µM | 330,000 compounds, 0.63% hits | AID 463079, 2010;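 active = inhibition above that plate's mean sample inhibition plus 3 SD, cut at about 26% in these data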;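 note: 0% = ATP-challenged DMSO wells and 100% = DMSO wells without ATP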
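Material – parental CHO cells · Reagent – ATP stimulus · Compound – single nominal dose of 5.6 µM per compound · Detection – Fluo-8 fluorescence · Read-out basis – percent inhibition of calcium signal · Controls – ATP-challenged DMSO wells low, unchallenged DMSO wells high · Repeats – no replicates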
TAAR1 antag: human TAAR1 antagonists, primary screen, Fluo-8 calcium fluorescence, CHO RD-HGA16 cells. Trace amine-associated receptor 1 (Homo sapiens), Q96RJ0. antagonist. inhibition, % at 3 µM. 360,000 compounds, 1.5% hits. AID 624466, 2012;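 active = inhibition above a per-plate cutoff, the mean inhibition of test compounds on that plate plus 3 SD, cut at about 49% in these data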;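 note: 0% = DMSO plus EC80 beta-PEA response and 100% = DMSO alone without agonist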
Target sequence (Q96RJ0 whole entry, looked up): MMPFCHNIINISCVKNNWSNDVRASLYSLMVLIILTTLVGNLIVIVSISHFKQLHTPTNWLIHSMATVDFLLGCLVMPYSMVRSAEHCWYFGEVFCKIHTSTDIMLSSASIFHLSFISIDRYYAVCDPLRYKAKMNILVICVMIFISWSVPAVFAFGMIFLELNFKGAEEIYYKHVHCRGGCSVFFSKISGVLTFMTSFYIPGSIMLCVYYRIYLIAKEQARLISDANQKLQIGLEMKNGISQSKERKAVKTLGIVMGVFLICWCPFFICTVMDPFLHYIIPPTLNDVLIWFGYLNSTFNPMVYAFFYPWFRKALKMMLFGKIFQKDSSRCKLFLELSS
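test system = CHO RD-HGA16 cells bearing hTAAR1 | replication = singlicate | controls = DMSO-only wells and EC80 β-PEA-stimulated wells | reagent = EC80 β-phenethylamine stimulus | read-out basis = percent inhibition of PEA-evoked calcium signal, max/basal emission ratio | schedule = seeding 17-24 h prior, 75-min 37 °C, 30-min RT dye loading | signal = kinetic Fluo-8 calcium fluorescence measurement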
TAAR1 agonist: human TAAR1 agonists, primary screen, Fluo-8 calcium fluorescence, CHO RD-HGA16 cells. vehicle wells 0%, saturating PEA agonist 100%. activation, % at 3 µM. 360,000 compounds, 0.99% hits. AID 624467, 2012;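 active = activation above the mean activation of all test compounds in the run plus 3 SD, cut at about 38% in these data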
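Assay system – CHO-derived RD-HGA16 cells with stable Gα16 and human TAAR1 · Compound dosing – one-point dosing at 3 µM (nominal) · Incubation – 17-24 h seeding, 75 min 37 °C dye, 30 min RT · Measured by – kinetic Fluo-8 calcium fluorescence · Control set – DMSO vehicle as 0%, PEA at EC100 as 100% · Repeats – single well for each compound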
OX1R antag-1: OX1R (HCRTR1) antagonists, primary screen, fluorescence, CHO/OX1R cells, Fluo-8 calcium, orexin A. Fluo-8 calcium fluorescence. inhibition, % at 5 µM. 330,000 compounds, 0.43% hits. AID 434989, 2010;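 active = inhibition above its plate's threshold, mean inhibition of all tested compounds on the plate plus 3 SD, cut at about 37% in these data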;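 note: 0% = orexin A challenge wells and 100% = SB-334867-A antagonist wells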
GPR7 antag: GPR7 receptor antagonists, primary screen, cell-based, fluorescence, single concentration; 290,000 compounds, 1.1% hits; inhibition, % at 4.4 µM; Neuropeptides B/W receptor type 1 (Homo sapiens), P48145; GPR7-expressing cells, fluorescence antagonist assay; in the data active = inhibition above about 16%, passing the limit was not always enough;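 note: cells stimulated with the agonist NPW; 0% = agonist with vehicle and 100% = vehicle without agonist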
Target sequence (P48145 whole entry, looked up): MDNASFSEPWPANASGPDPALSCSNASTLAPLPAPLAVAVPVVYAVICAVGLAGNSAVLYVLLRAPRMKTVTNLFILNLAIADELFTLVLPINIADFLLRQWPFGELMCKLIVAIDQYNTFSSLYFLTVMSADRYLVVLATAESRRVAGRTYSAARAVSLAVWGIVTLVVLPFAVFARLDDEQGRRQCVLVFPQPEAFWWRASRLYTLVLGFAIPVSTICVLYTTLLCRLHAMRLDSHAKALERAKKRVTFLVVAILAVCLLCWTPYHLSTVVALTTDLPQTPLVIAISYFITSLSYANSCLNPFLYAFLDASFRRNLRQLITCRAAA
OX1R antag-2: antagonists of human orexin 1 receptor (OX1R). AID 485270, 2010. OX1R-expressing cells, FRET antagonist read-out. inhibition, % at 6.6 µM. 330,000 compounds, 1.8% hits; in the data active = inhibition mostly above about 38%, no sharp cut-off; inactive = mostly below about 40%;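 note: 0% = agonist challenge alone and 100% = reference antagonist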
GPR7 antag conf: GPR7 receptor antagonists, confirmation, cell-based, fluorescence, single concentration. AID 1952, 2009. inhibition, % at 4.4 µM. GPR7-expressing cells, calcium fluorescence antagonist mode. 2,400 compounds, 52% hits. shares compounds with GPR7 antag; in the data active = inhibition above about 24%;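 note: stimulated with the GPR7 agonist NPW; 0% = agonist plus vehicle and 100% = vehicle alone without agonist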
MCHR1 antagonist: MCHR1 antagonists in cells, counter-screen for GPR7 antagonist project, cell-based, fluorescence, human. MCHR1-expressing cells, fluorescence antagonist assay. inhibition, % at 4.4 µM. AID 2148, 2009. 2,400 compounds, 62% hits. shares compounds with GPR7 antag; in the data active = inhibition above about 22%;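 note: 0% = vehicle with agonist and 100% = vehicle without agonist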
Active calls of the source: *; nt = no result shown. In the library only some 4.5% were active in any assay of this set; here they are far more common.

SMILES	CHO parental Ca	TAAR1 antag	TAAR1 agonist	OX1R antag-1	GPR7 antag	OX1R antag-2	GPR7 antag conf	MCHR1 antagonist
CC1CCN(CCCNC(=O)c2ccc(CSCc3cccc(Cl)c3)o2)CC1	-18	12	9	-22	22*	10	17	13
Cc1nnc(SCC(=O)NC2CCS(=O)(=O)C2)n1-c1ccccc1 (stereo unspecified)	-2	-15	5	-9	25*	15	-10	12
CCC(C)c1ccc(N(C(=O)c2ccco2)C(C(=O)NC2CCCC2)c2cccnc2)cc1 (stereo unspecified)	-29	-8	10	-44	51*	19	22	14
O=C(NCc1ccccc1Cl)c1ccc(S(=O)(=O)Nc2cccc(C(F)(F)F)c2)cc1	17	20	34	22	24*	3	32*	46*
Cc1cc(NC(=O)c2cc3ccccc3o2)ccc1NC(=O)c1ccccc1	-19	28	9	-22	-6	20	nt	nt
COC(=O)N(NC(=O)C(O)(c1ccccc1)c1ccccc1)c1ccccc1	-6	-17	10	2	26*	16	17	27*
C#CCN1CC(COc2ccccc2)Oc2cccc(Oc3ccc(OC)cc3)c2S1(=O)=O (stereo unspecified)	nt	12	0	nt	nt	nt	nt	nt
COC(=O)c1ccc(NC(=O)c2cc(-c3ccccn3)nc3ccccc23)cc1	0	-23	1	-12	-4	0	nt	nt
CC(C)NC[C@@H](O)COc1cccc2ccccc12	-13	-21	11	-5	nt	5	nt	nt
Cc1cn([C@H]2C[C@H](O)[C@@H](CCC(=O)NC(c3ccccc3)c3ccccc3)O2)c(=O)[nH]c1=O	nt	-5	1	nt	nt	nt	nt	nt
Cc1cc(N2CCN(CC(C)(C)O)C[C@H]2C)ccc1N1CCN(CC(C)(C)O)[C@H](C)C1	nt	-11	1	nt	nt	nt	nt	nt
O=S1(=O)c2ccc(Br)cc2OC[C@H](c2ccccc2)N1Cc1ccccc1	nt	-3	1	nt	nt	nt	nt	nt
Cc1cc(C)c(S(=O)(=O)N(C)CC(=O)NCc2ccncc2)c(C)c1	-10	-1	2	-30	27*	17	5	0
CN1CCN(C(=S)c2cn(CCOc3ccccc3)c3ccccc23)CC1	-16	-6	4	-18	27*	16	20	11
CC1CC(C)CN(C(=O)C(C)N2CCN(S(=O)(=O)c3ccc(Br)s3)CC2)C1 (stereo unspecified)	-14	2	-3	-42	nt	11	nt	nt
Cc1cccc(CS(=O)(=O)c2ncc(Cl)c(C(=O)Nc3c(C)cccc3C)n2)c1	23	6	1	77*	51*	89*	58*	97*
Oc1ccccc1-c1nnc(-c2ccc(C(F)(F)F)cc2)o1	-19	-13	0	-21	-3	6	nt	nt
CCn1cc(/C=C(\NC(=O)c2ccc(OC)c(OC)c2)C(=O)N2CCN(C)CC2)c2ccccc21	-20	2	0	-25	-3	13	nt	nt
O=C(Nc1ccc(S(=O)(=O)Nc2ccc(F)cc2)cc1)c1ccc(CN2CCOCC2)cc1	15	23	15	14	30*	28	66*	77*
Cc1cc(C)c2c(=O)[nH][nH]c2n1	nt	-30	4	nt	nt	nt	nt	nt
Cc1nc2n(n1)C(O)c1cc([N+](=O)[O-])ccc1S2 (stereo unspecified)	1	nt	nt	-8	31*	93*	-7	5
CCCCN(C)CC(O)Cn1cc(/C=C/C(=O)c2ccc(C)cc2)c2ccccc21 (stereo unspecified)	3	23	17	-16	37*	4	37*	36*
C=CCn1c(SCc2ccc(Br)cc2F)nc2cc(C(=O)O)ccc2c1=O	-13	4	-1	-12	0	30	nt	nt
CN(CC(=O)Nc1ccccc1Cl)C(=O)COC(=O)c1cc([N+](=O)[O-])ccc1N1CCOCC1	-21	2	-1	-18	nt	43	nt	nt
COCc1[nH]nc2c1C(c1ccc(F)cc1)NC2=O (stereo unspecified)	nt	-19	2	nt	nt	nt	nt	nt
SMILES	CHO parental Ca	TAAR1 antag	TAAR1 agonist	OX1R antag-1	GPR7 antag	OX1R antag-2	GPR7 antag conf	MCHR1 antagonist
CCc1cccc(CC)c1NC(=O)Cn1c(-c2ccc(F)cc2)noc1=O	-18	4	4	-30	27*	32	16	18
COC(=O)c1ccc(CSc2nnc(Nc3cccc(OC)c3)s2)o1	-5	16	12	-11	46*	33	1	48*
COc1cc(Nc2cc(C)n(-c3ccc(Cl)c(OC)c3)c(=O)c2)ccc1Cl	nt	-13	-2	nt	nt	nt	nt	nt
CCN1/C(=C/c2ccc3cc(C)ccc3[n+]2CC)Sc2cc(C)c(C)cc21	nt	18	14	nt	28*	nt	30*	14
O=C(CNC(=O)c1ccccc1)OCc1nnc(-c2ccccc2)o1	13	16	0	-27	nt	7	nt	nt
COc1ccc([C@H]2N[C@]3(CCCN(Cc4ccc(C(F)(F)F)cc4)C3=O)[C@H]3C(=O)N(Cc4ccccc4)C(=O)[C@@H]23)cc1	nt	25	6	nt	nt	nt	nt	nt
C=CCN1C(=O)S/C(=C/c2ccc(Sc3nc4ccccc4[nH]3)o2)C1=O	27	39	18	47*	54*	41	37*	75*
O=C(O)CCC(=O)Nc1ccc(-c2nc3ccc(C(=O)c4ccccc4)cc3[nH]2)cc1	-1	-3	15	-12	5	5	nt	nt
CN1/C(=C\C(=O)COc2ccc3c(c2)OCO3)C(C)(C)c2ccccc21	7	35	6	21	28*	63	12	44*
COc1cc(CN2C[C@@H](CO)O[C@@H](n3cnc4c(N5CCN(C)CC5)ncnc43)C2)cc(OC)c1OC	nt	0	1	nt	nt	nt	nt	nt
COCC(=O)Nc1cc(C(=O)NCCc2ccccc2)ccc1Cl	-11	6	2	-5	2	12	nt	nt
Cc1cc(C(=O)N2CCC(Cc3ccccc3)CC2)c(C)o1	-7	3	1	5	28*	6	27*	33*
Cc1cc(C)n(-c2nc(Nc3ccccc3)nc(-n3nc(C)cc3C)n2)n1	-16	8	6	-10	-8	6	nt	nt
COc1ccc(CC(=O)NC2CCSc3ccccc32)c(OC)c1 (stereo unspecified)	-8	2	3	-17	9	30	nt	nt
